Laboratory results reported in ChEMBL document CHEMBL3526153, “Metabolism of gambogic acid in rats: a rare intestinal metabolic pathway responsible for its final disposition” (Drug Metab Dispos, 2011).

Tests used:
[1] = system: Liver microsome; experiment: Drug level in rat liver microsomes treated with gambogic acid at 50 uM preincubated for 10 mins followed by NADPH addition measured after 2 hrs in presence of GSH; format: ADME
Method in brief: (§1)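 GA 50 μM in 1.0 mL 0.1 M PBS pH 7.4 with GSH 5.0 mM and NADPH 6.0 mM (final). Line 7 uses rat liver microsomes 1.0 mg/mL; line 2 omits microsomes. Preincubated 10 min at 37 °C, started with NADPH, run 2 h at 37 °C, duplicate. Quenched with ice-cold acetonitrile and dried. LC-MS/MS in negative ESI, isocratic 65% acetonitrile / 10 mM ammonium acetate.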

[2] = Drug level in PBS buffer treated with gambogic acid at 50 uM preincubated for 10 mins followed by NADPH addition measured after 2 hrs in presence of GSH and absence of liver microsomes; format: physicochemical; method in brief: as §1
[3] = Retention time of the compound in Sprague-Dawley rat bile treated with gambogic acid at 4 mg/kg, iv measured over 24 hrs by LC-DAD-MS/MS analysis; format: ADME, organism-based; set-up: dose 4 mg/kg, route intravenous; settings: in vivo
Method in brief: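 SD rats, n=4, bile-duct cannulated under chloral hydrate and allowed 1 h recovery. GA 4 mg/kg i.v.; bile collected on ice, pooled 0–24 h. C18 LC-DAD-MS/MS at 0.25 mL/min with acetonitrile gradient (38% to 80%) in 10 mM ammonium acetate, 40 °C, negative ESI.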

In the case of `CC(C)=CCC[C@]1(C)C=Cc2c(O)c3c(c(CC=C(C)C)c2O1)O[C@]12C(C3=O)C(SC[C@H](NC(=O)CC[C@H](N)C(=O)O)C(=O)NCC(=O)O)[C@@H]3C[C@H]1C(C)(C)O[C@@]2(C/C=C(/C)C(=O)O)C3=O` (stereo partly drawn), the Drug metabolism [1] is reported as “metabolite_detected”, the Drug metabolism [2] is reported as “metabolite_detected” and the Retention_time [3] is reported as 5.7 min.
